{"source": "ChEMBL document CHEMBL1157830", "about": "“Terpenoids and a flavonoid glycoside from Acacia pennata leaves as hedgehog/GLI-mediated transcriptional inhibitors” (J Nat Prod, 2010)", "key": {"[1]": {"assay": "Inhibition of Hh/GLI1-mediated transcription in human HaCaT cells expressing T-Rex system by luciferase reporter gene assay", "type": "cell-based", "how_it_was_run": "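HaCaT-GLI1-Luc cells (exogenous GLI1 under tetracycline control, T-REx) seeded at 2 × 10^5 per well. Compounds added after 12 h tetracycline induction, at 0.05% DMSO. GLI-dependent luciferase activity and cell viability read at the same time. n = 3, SD.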"}, "PANC-1 [2]": {"test_system": "PANC-1", "assay": "Cytotoxicity against human PANC1 cells after 24 hrs by fluorimetric microculture cytotoxicity assay", "type": "functional, cell-based", "settings": "PANC-1, 24 h", "how_it_was_run": "(§1)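 Cells plated at 1 × 10^4 per well in RPMI + 10% FBS and preincubated 24 h at 37 °C. Medium then replaced with fresh medium containing a range of compound concentrations at 0.05% DMSO. After 24 h exposure, proliferation measured by fluorometric microculture cytotoxicity assay (FMCA). n = 3, SD; IC50 reported.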"}, "DU-145": {"test_system": "DU-145", "assay": "Cytotoxicity against human DU145 cells after 24 hrs by fluorimetric microculture cytotoxicity assay", "type": "functional, cell-based", "settings": "DU-145, 24 h", "how_it_was_run": "as §1"}, "[3]": {"assay": "Cytotoxicity against mouse C3H10T1/2 cells after 24 hrs by fluorimetric microculture cytotoxicity assay", "type": "cell-based", "settings": "C3H 10T1/2, 24 h", "how_it_was_run": "as §1"}, "HaCaT [4]": {"test_system": "HaCaT", "assay": "Inhibition of Hh/GLI1-mediated PTCH protein expression in human HaCaT cells expressing T-Rex system after 24 hrs by Western blot", "type": "cell-based", "how_it_was_run": "(§2)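 HaCaT cells carrying tetracycline-inducible exogenous GLI1 plated at 2 × 10^6 per 10 cm dish for 12 h at 37 °C, then induced with 1 µg/mL tetracycline for 12 h. Medium removed and compounds added at various concentrations for 24 h. Lysates in Tris/NaCl/deoxycholate/EDTA buffer with protease inhibitor run on 5% and 12.5% SDS-PAGE. Immunoblot for PTCH, BCL-2 and GLI1 with ECL detection.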"}, "HaCaT [5]": {"test_system": "HaCaT", "assay": "Inhibition of Hh/GLI1-mediated Bcl2 protein expression in human HaCaT cells expressing T-Rex system after 24 hrs by Western blot", "type": "cell-based", "how_it_was_run": "as §2"}, "PANC-1 [6]": {"test_system": "PANC-1", "assay": "Inhibition of Hh/GLI1-mediated PTCH protein expression in human PANC1 cells after 24 hrs by Western blot", "type": "cell-based", "how_it_was_run": "(§3)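 PANC1 cells treated with compounds at various concentrations for 24 h. Lysates run on SDS-PAGE, transferred to PVDF and blocked 1 h in TBST with 5% milk. Primary antibodies (PTCH, BCL-2) 1 h at room temperature, secondary 1 h, then ECL detection. Same procedure as for the HaCaT blots.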"}, "PANC-1 [7]": {"test_system": "PANC-1", "assay": "Inhibition of Hh/GLI1-mediated Bcl2 protein expression in human PANC1 cells after 24 hrs by Western blot", "type": "cell-based", "how_it_was_run": "as §3"}, "PANC-1 [8]": {"test_system": "PANC-1", "assay": "Inhibition of Hh/GLI1-mediated PTCH mRNA expression in human PANC1 cells at 0.2 uM after 24 hrs by RT-PCR", "type": "cell-based", "how_it_was_run": "(§4)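 PANC1 cells treated, with untreated cells as control. Ptch mRNA was reverse transcribed with a two-step qRT-PCR kit and quantified by real-time PCR: 50 °C for 2 min, 95 °C for 2 min, then 40 cycles of 95 °C for 15 s and 60 °C for 30 s. Expression was compared with the untreated control.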"}, "PANC-1 [9]": {"test_system": "PANC-1", "assay": "Inhibition of Hh/GLI1-mediated PTCH mRNA expression in human PANC1 cells at 0.4 uM after 24 hrs by RT-PCR", "type": "cell-based", "how_it_was_run": "as §4"}, "PANC-1 [10]": {"test_system": "PANC-1", "assay": "Inhibition of Hh/GLI1-mediated PTCH mRNA expression in human PANC1 cells at 4 uM after 24 hrs by RT-PCR", "type": "cell-based", "how_it_was_run": "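Ptch mRNA from treated and untreated PANC1 cells reverse-transcribed with a two-step qRT-PCR kit. Real-time PCR: 50 °C 2 min, 95 °C 2 min, then 40 cycles of 95 °C 15 s and 60 °C 30 s. Compared with an untreated control; cyclopamine included as positive control.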"}, "PANC-1 [11]": {"test_system": "PANC-1", "assay": "Inhibition of Hh/GLI1-mediated PTCH mRNA expression in human PANC1 cells at 2 and 4 uM after 24 hrs by RT-PCR"}}, "note": "Activity calls are given as the source filed them. The calls are words filed in the database; no cut-off is given here.", "data": [{"smiles": "CC1=C(C)[C@@]2(C)CCCC(C)(C)[C@@H]2CC1", "values": [{"measurement": "IC50", "setting": "[1]", "result": 13.5, "unit": "µM"}, {"measurement": "IC50", "setting": "PANC-1 [2]", "result": 15.1, "unit": "µM"}, {"measurement": "IC50", "setting": "DU-145", "result": 23.2, "unit": "µM"}, {"measurement": "IC50", "setting": "[3]", "result": "> 100", "unit": "µM"}, {"measurement": "inhibition", "setting": "HaCaT [4]", "result": "Dose-dependent effect"}, {"measurement": "inhibition", "setting": "HaCaT [5]", "result": "Dose-dependent effect"}, {"measurement": "inhibition", "setting": "PANC-1 [6]", "result": "Dose-dependent effect"}, {"measurement": "inhibition", "setting": "PANC-1 [7]", "result": "Dose-dependent effect"}]}, {"smiles": "CC1=C2C[C@H]3[C@@H](CC=C4C[C@@H](O)CC[C@@]43C)[C@@H]2CC[C@]12O[C@@H]1C[C@H](C)CN[C@H]1[C@H]2C", "values": [{"measurement": "inhibition", "setting": "PANC-1 [8]", "result": "Active"}, {"measurement": "inhibition", "setting": "PANC-1 [9]", "result": "Active"}]}, {"smiles": "COC(=O)[C@]1(C)CCC[C@]2(C)c3cc4occc4c(C)c3C[C@@H](OC(C)=O)[C@@H]12", "note": "[TAEPEENIN D]", "values": [{"measurement": "IC50", "setting": "[1]", "result": 1.6, "unit": "µM"}, {"measurement": "IC50", "setting": "PANC-1 [2]", "result": 3.2, "unit": "µM"}, {"measurement": "IC50", "setting": "DU-145", "result": 3.4, "unit": "µM"}, {"measurement": "IC50", "setting": "[3]", "result": "> 100", "unit": "µM"}, {"measurement": "inhibition", "setting": "HaCaT [4]", "result": "Dose-dependent effect"}, {"measurement": "inhibition", "setting": "HaCaT [5]", "result": "Dose-dependent effect"}, {"measurement": "inhibition", "setting": "PANC-1 [6]", "result": "Dose-dependent effect"}, {"measurement": "inhibition", "setting": "PANC-1 [7]", "result": "Dose-dependent effect"}, {"measurement": "inhibition", "setting": "PANC-1 [10]", "result": "Active"}, {"measurement": "inhibition", "setting": "PANC-1 [11]", "result": "Active"}]}]}
